The test system of one test is HeLa. Nature of the test: Antiproliferative activity against human HeLa cells after 48 hrs by MTT assay relative to control. The test is classed as functional, cell-based. A digest of the protocol: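 HeLa cells exposed to compounds for 48 h; viability read as mitochondrial dehydrogenase activity by MTT reduction; IC50 values derived.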
Test [1] has as its system Jurkat. Nature of the test: Induction of apoptosis in Jurkat cells at 5 uM after 36 hrs by flow cytometry. The format is functional, Homo sapiens. The gist of the method: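 Jurkat cells incubated 36 h with agents at 5 μM (DMSO control); apoptosis scored by flow cytometry after annexin-V/propidium iodide staining; two experiments.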
On the technique in general: In flow cytometry, cells or beads pass a laser one at a time.

The subject of test [2] is Jurkat. Description: Cell cycle arrest in Jurkat cells assessed as accumulation at G0/G1 phase at 5 uM after 15 hrs relative to control. The format is functional, Homo sapiens. The gist of the method: (§1)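 Jurkat cells treated 15 h (test agents 5 μM, colchicine 25 μM, DMSO vehicle control); DNA stained with Vybrant Orange and analysed by flow cytometry; percent of cells in G0/G1, S and G2/M given as mean ± SD.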

In test [3] the test system is Jurkat. Nature of the test: Cell cycle arrest in Jurkat cells assessed as accumulation at S phase at 5 uM after 15 hrs relative to control. The format is functional, Homo sapiens. A digest of the protocol:
as §1

Test [4] has as its system Jurkat. Description: Cell cycle arrest in Jurkat cells assessed as accumulation at G2/M phase at 5 uM after 15 hrs relative to control. The test is classed as functional, Homo sapiens. A digest of the protocol:
as §1

For test [5], the system named is Jurkat. Nature of the test: Cell cycle arrest in Jurkat cells assessed as accumulation at G0/G1 phase at 25 uM after 15 hrs relative to control. The format is functional, Homo sapiens. The gist of the method: as §1
The subject of test [6] is Jurkat. Description: Cell cycle arrest in Jurkat cells assessed as accumulation at S phase at 25 uM after 15 hrs relative to control. The format is functional, Homo sapiens. A digest of the protocol: as §1
Test [7] has as its system Jurkat. Nature of the test: Cell cycle arrest in Jurkat cells assessed as accumulation at G2/M phase at 25 uM after 15 hrs relative to control. The format is functional, Homo sapiens. A digest of the protocol: as §1

Activity calls are given as the source filed them. The rule behind the calls is not given here.

As a reminder, the IC50 is the midpoint of a concentration-inhibition curve. A high value points to weaker potency. Take `COc1cc(C2C(C#N)=C(N)Oc3cc(C)n(C)c(=O)c32)cc(Br)c1O` (stereo not drawn): inhibition in the test with HeLa was half-maximal at 2.67 µM (IC50). For the same compound, the Activity with Jurkat [1] is recorded as 50%.

Compound `CCOc1c(Br)cc(C2C(C#N)=C(N)Oc3cc(C)n(C)c(=O)c32)cc1OC` (stereo not drawn) came in with an IC50 in the test on HeLa of 1.08 µM. The compound also showed an Activity in the test on Jurkat [1] of 50%.

For `Cc1cc2c(c(=O)n1C)C(c1ccc(C(C)C)cc1)C(C#N)=C(N)O2` (stereo not drawn), in the test with HeLa, the IC50 is above 100 µM. Also, in the test on Jurkat [1] (Homo sapiens), the result was inactive.

The compound `COc1ccc(CCn2c(C)cc3c(c2=O)C(c2cc(OC)c(OC)c(OC)c2)C(C#N)=C(N)O3)cc1OC` (stereo not drawn) came in with an IC50 in the test on HeLa of 22.7 µM. Moreover, the result with Jurkat [1] (Homo sapiens) was inactive.

Regarding `Cc1cc2c(c(=O)n1C)C(c1ccc(F)c(Br)c1)C(C#N)=C(N)O2` (stereo not drawn), the IC50 in the test with HeLa was 6.33 µM. Further, the Activity in the test with Jurkat [1] was determined as 50%.

For `Cc1cc2c(c(=O)n1C)C(c1ccc(N(C)C)c(Br)c1)C(C#N)=C(N)O2` (stereo not drawn), the IC50 in the test on HeLa was 0.33 µM. For the same compound, the Activity with Jurkat [1] is recorded as 50%; with Jurkat [2], 14.4%; with Jurkat [3], 18.1%; in the test on Jurkat [4] it was 67.5%.

Consider `Cc1cc2c(c(=O)o1)C(c1cccc(Br)c1)C(C#N)=C(N)O2` (stereo not drawn), for which the IC50 in the test on HeLa is above 100 µM.

For `Cc1cc2c(c(=O)n1C)C(c1ccc(Cl)c(Cl)c1)C(C#N)=C(N)O2` (stereo not drawn), it took 18.3 µM to reach half-maximal inhibition with HeLa (IC50). The result with Jurkat [1] (Homo sapiens) was inactive.

`COc1cc2c(c(OC)c1OC)-c1ccc(OC)c(=O)cc1[C@@H](NC(C)=O)CC2` [COLCHICINE]: the Activity in the test with Jurkat [5] turned out to be 19%; in the test on Jurkat [6], 23.1%; with Jurkat [7], 57.9%.

In the test with HeLa, `COc1cc(C2C(C#N)=C(N)Oc3cc(C)n(C)c(=O)c32)cc(Br)c1OC` (stereo not drawn) returned an IC50 of 0.58 µM. Moreover, the Activity in the test with Jurkat [1] worked out at 50%; in the test on Jurkat [2] it was 12%; in the test with Jurkat [3], 19%; with Jurkat [4], 68.5%.

For `Cc1cc2c(c(=O)n1C)C(c1cccc(Br)c1)C(C#N)=C(N)O2` (stereo not drawn), the half-maximal inhibitory concentration (IC50) in the test on HeLa stood at 6.5 µM. In addition, the Activity with Jurkat [1] worked out at 50%.

Consider `COc1cc(C2C(C#N)=C(N)Oc3cc(C)n(C)c(=O)c32)cc(Br)c1OC(C)=O` (stereo not drawn), for which half-maximal inhibition in the test on HeLa (IC50) was put at 3.5 µM. Moreover, the Activity in the test on Jurkat [1] was 50%.

`COc1cc(C2C(C#N)=C(N)Oc3cc(C)n(C)c(=O)c32)cc(OC)c1OC` (stereo not drawn) came in with an IC50 in the test with HeLa of 43.3 µM.

In turn, `Cc1cc2c(c(=O)n1C)C(c1cccc([N+](=O)[O-])c1)C(C#N)=C(N)O2` (stereo not drawn) returned an IC50 with HeLa of 35 µM. In addition, the outcome in the test with Jurkat [1] (Homo sapiens) was inactive.
